From ChEMBL document CHEMBL3425410, “Specificity and inhibitory mechanism of andrographolide and its analogues as antiasthma agents on NF-κB p50” (J Nat Prod, 2015) come the findings set out here.

The source made the active and inactive calls. No cut-off for these calls is given here.

The target of data set [1] is T1, Nuclear factor NF-kappa-B p105 subunit (Homo sapiens) (UniProt P19838).
T1 sequence (whole entry): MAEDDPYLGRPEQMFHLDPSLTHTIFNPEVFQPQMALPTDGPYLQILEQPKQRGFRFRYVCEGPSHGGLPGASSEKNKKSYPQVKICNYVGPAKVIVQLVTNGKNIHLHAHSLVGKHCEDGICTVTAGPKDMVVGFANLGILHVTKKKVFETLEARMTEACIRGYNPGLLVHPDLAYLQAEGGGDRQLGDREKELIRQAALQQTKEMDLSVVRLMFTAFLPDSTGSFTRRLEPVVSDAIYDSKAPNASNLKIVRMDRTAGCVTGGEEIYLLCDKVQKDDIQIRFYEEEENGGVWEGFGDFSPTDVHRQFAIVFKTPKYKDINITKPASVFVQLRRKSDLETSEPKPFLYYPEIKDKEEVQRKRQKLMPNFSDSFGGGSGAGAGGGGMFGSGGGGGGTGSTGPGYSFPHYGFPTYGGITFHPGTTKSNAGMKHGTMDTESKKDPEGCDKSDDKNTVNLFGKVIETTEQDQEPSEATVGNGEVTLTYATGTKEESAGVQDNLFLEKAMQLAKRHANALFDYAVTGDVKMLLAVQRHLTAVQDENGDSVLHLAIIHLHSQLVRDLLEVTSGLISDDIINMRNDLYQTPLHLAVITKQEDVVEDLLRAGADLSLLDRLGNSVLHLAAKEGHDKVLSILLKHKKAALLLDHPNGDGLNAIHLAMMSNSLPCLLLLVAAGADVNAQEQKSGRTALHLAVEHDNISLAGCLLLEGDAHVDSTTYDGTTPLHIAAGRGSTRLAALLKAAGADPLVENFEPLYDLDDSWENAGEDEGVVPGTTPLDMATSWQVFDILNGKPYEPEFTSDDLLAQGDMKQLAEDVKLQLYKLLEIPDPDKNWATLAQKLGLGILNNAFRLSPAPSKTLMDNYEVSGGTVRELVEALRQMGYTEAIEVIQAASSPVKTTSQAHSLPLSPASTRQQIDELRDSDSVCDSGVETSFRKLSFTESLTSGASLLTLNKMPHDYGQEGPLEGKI
The experiment in a line: Binding affinity to 6His-tagged recombinant human NF-kappaB p50 N-terminal domain expressed in Escherichia coli BL21 (DE3) up to 10:1 compound to protein molar ratio after 2 hrs by mass spectrometric analysis. Summed up: (§1)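 Recombinant 6His-tagged p50 NTD (E. coli BL21(DE3), Ni-NTA then Superdex 200 gel filtration, dialysed into PBS) at 20 μM, incubated with compound in PBS with 1 mM EDTA, 10 μM β-mercaptoethanol, 5% glycerol (v/v), 37 °C, 2 h. Acetic acid quench, reversed-phase column, ESI-MS at m/z 500–3000. Reaction extent scored from adduct versus unbound protein across rising molar ratios.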

In data set [2] the target is T1, Nuclear factor NF-kappa-B p105 subunit (Homo sapiens). The experiment in a line: Inhibition of TNF-alpha-stimulated NF-kappaB p50 (unknown origin) expressed in HEK293 cells at 1 to 100 uM preincubated for 4 hrs followed by TNF-alpha challenge measured after 24 hrs by secreted alkaline phosphatase reporter assay. The class given is cell-based. Summed up: (§2)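 HEK293 stably transfected with NF-κB/SEAP, grown in DMEM/10% FBS/500 μg/mL G418 and seeded at ~2 × 10^5 cells/well to ~70% confluence. Pretreated 4 h with rising compound concentrations or 0.05% DMSO, then TNF-α 10 ng/mL for 24 h. Secreted SEAP measured by kit, with TNF-α-induced untreated cells as 100%. Quadruplicates, mean; IC50 from the concentration curve.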
For orientation: Reporter assays use an easily measured gene product as a stand-in for the process of interest.

A short description of data set [3]: Cytotoxicity against human Jurkat T cells assessed as appearance of early apoptotic cells at 25 uM after 24 hrs by annexin V-FLUOS/propidium iodide staining-based flow cytometric analysis. The class given is cell-based. The gist of the method:
(§3)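 Jurkat T lymphocytes kept at 37 °C, 5% CO2 in RPMI1640 with 10% FBS and 1% streptomycin/penicillin. Exposed to 25 μM compound for 24 h, then stained with annexin-V-FLUOS and propidium iodide and read by flow cytometry. Viable cells are negative for both stains.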
A general note: In flow cytometry, cells or beads pass a laser one at a time.

A short description of data set [4]: Cytotoxicity against human Jurkat T cells assessed as appearance of late apoptotic cells at 25 uM after 24 hrs by annexin V-FLUOS/propidium iodide staining-based flow cytometric analysis. The class given is cell-based. Summed up:
as §3

The nature of data set [5]: Cytotoxicity against human Jurkat T cells assessed as appearance of necrotic cells at 25 uM after 24 hrs by annexin V-FLUOS/propidium iodide staining-based flow cytometric analysis. The class given is cell-based. The gist of the method: as §3
The nature of data set [6]: Cytotoxicity against human Jurkat T cells assessed as appearance of viable cells at 25 uM after 24 hrs by annexin V-FLUOS/propidium iodide staining-based flow cytometric analysis. It is filed as cell-based. Conditions: read-out: Activity. The gist of the method:
as §3

The target in data set [7] is T2, Nuclear factor NF-kappa-B p105 subunit (Homo sapiens, UniProt P19838).
T2 sequence (P19838 whole entry): T1 sequence (whole entry)
Description: (§4) Inhibition of TNF-alpha-stimulated NF-kappaB p50 (unknown origin) expressed in HEK293 cells preincubated for 4 hrs followed by TNF-alpha challenge measured after 24 hrs by secreted alkaline phosphatase reporter assay. The class given is cell-based. Summed up:
as §2

Data set [8] in a line: Cytotoxicity against human Jurkat T cells assessed as apoptosis after 24 hrs by annexin V-FLUOS/propidium iodide staining-based flow cytometric analysis. It is filed as cell-based. Summed up: as §3
For data set [9], the target named is T1, Nuclear factor NF-kappa-B p105 subunit (Homo sapiens). The data set is described as §4. It is filed as cell-based. Summed up: as §2
Data set [10] shares this target. Description: Binding affinity to 6His-tagged recombinant human NF-kappaB p50 N-terminal domain expressed in Escherichia coli BL21 (DE3) at 4:1 compound to protein molar ratio after 2 hrs by mass spectrometric analysis. The gist of the method:
as §1

Data set [11] has the same target. Description: Binding affinity to 6His-tagged recombinant human NF-kappaB p50 N-terminal domain expressed in Escherichia coli BL21 (DE3) up to 50:1 compound to protein molar ratio after 2 hrs by mass spectrometric analysis. The gist of the method: as §1

As to `C=C1CC[C@@H]2[C@](C)(CO)[C@H](O)CC[C@@]2(C)[C@@H]1C/C=C1\C=COC1=O`, in data set [1], the result was inactive. Also, in data set [2], the inhibition entry is “inactive”. The Activity in data set [3] was determined as 15.55%; in data set [4], 1.57%; in [5], 0.3%. The viability at 24 h, 25 µM in data set [6] was found to be 82.6%.
On to `C=C1CC[C@@H]2[C@](C)(CO)[C@H](O)CC[C@@]2(C)[C@@H]1C/C=C1/C(=O)OC[C@H]1O` [ANDROGRAPHOLIDE], for which the half-inhibitory concentration (IC50) (commonly the concentration at which inhibition is half-maximal) in [7] was found to be 49.6 µM. The Activity turned out to be 35.3% in data set [3], 9.1% in data set [4] and 1.39% in data set [5]. Also, the viability at 24 h, 25 µM in data set [6] turned out to be 54.2%.
As to `C[C@]1(CO)[C@H]2CCC(=O)[C@@H](C/C=C3/SC(=S)NC3=O)[C@]2(C)CC[C@H]1O`, the outcome in data set [1] was inactive. The inhibition result in [2] was “inactive”. Further, the Activity in data set [3] stood at 6.91%; in [4], 7.96%; in [5] it was 1.05%. Further, the viability at 24 h, 25 µM in data set [6] is 84.1%.
For the compound `C=C1CC[C@@H]2[C@](C)(CO[C@@H]3O[C@H](CO)[C@@H](O)[C@H](O)[C@H]3O)CCC[C@@]2(C)[C@@H]1CCC1=CCOC1=O` [NEOANDROGRAPHOLIDE], the Activity result in data set [8] is “Non-toxic”. Besides, the outcome in data set [1] was inactive. Moreover, in [9], the inhibition result is “inactive”.
For the compound `C=C1CC[C@@H]2[C@](C)(COC(C)=O)[C@H](OC(C)=O)CC[C@@]2(C)[C@@H]1C/C=C1\C=COC1=O`, the result in data set [10] was Active. Further, in data set [7], the IC50 was found to be 11.1 µM. In addition, the values for the Activity in data set [3], in [4] and in data set [5] were 38.24%, 47.95% and 0.24%, respectively. Further, the viability at 24 h, 25 µM in data set [6] is 13.6%.
For `C[C@]1(CO)[C@H]2CCC(=O)[C@@H](C/C=C3\CCOC3=O)[C@]2(C)CC[C@H]1O`, the outcome in data set [1] was inactive. For the same compound, the inhibition entry in [2] was “inactive”. Moreover, the figures for the Activity in data set [3], in [4] and in data set [5] were 6.29%, 5.52% and 0.33%, respectively. For the same compound, in [6], the viability at 24 h, 25 µM was determined as 87.9%.
As for `C=C1CC[C@@H]2[C@](C)(CO)[C@H](O)CC[C@@]2(C)[C@@H]1CCC1=CCOC1=O` [DEOXYANDROGRAPHOLIDE], in data set [8], the Activity result is listed as “Non-toxic”. Also, the result in data set [1] was inactive. The inhibition result in data set [9] was “inactive”.
As to `C=C1CC[C@@H]2[C@](C)(CO)[C@H](O)CC[C@@]2(C)[C@@H]1/C=C/C1=CCOC1=O`, in data set [11], the outcome was Active. Also, the inhibition result in data set [2] is “inactive”. Also, the Activity in data set [3] is 10.89%; in [4], 1.31%; in [5], 0.25%. Further, in data set [6], the viability at 24 h, 25 µM is 87.5%.
